Experimental data as given in ChEMBL document CHEMBL4368870, “Design, synthesis and biological evaluation of novel 2-phenyl pyrimidine derivatives as potent Bruton's tyrosine kinase (BTK) inhibitors” (Medchemcomm, 2019).
The source made the active and inactive calls. The calls are words filed in the database; no cut-off is given here.

How the values were obtained:
Ramos [1] = assay: Induction of apoptosis in human Ramos cells assessed as late apoptotic cells at 5 uM after 48 hrs by propidium iodide staining-based flow cytometric analysis (reference value: 0.98%); type: functional
Ramos [2] = assay: Antiproliferative activity against human Ramos cells after 48 hrs by MTT assay; type: functional, cell-based
In short: (§1)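 Cell proliferation read by MTT in three […] (HL60, Raji, Ramos), all said to over-express BTK. IC50 values were determined for each line.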

Ramos [3] = assay: Cell cycle arrest in human Ramos cells assessed as apoptotic cells at 5 uM after 48 hrs by propidium iodide staining-based flow cytometric analysis (reference value: 5.03%); type: functional
Ramos [4] = assay: Cell cycle arrest in human Ramos cells assessed as accumulation of cells at S phase at 5 uM after 48 hrs by propidium iodide staining-based flow cytometric analysis (reference value: 71.08%); type: functional
In short: (§2)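 Ramos cells incubated 48 h with 5 μM test agent, DMSO as blank control; DNA content by flow cytometry gives the share of cells in each cell-cycle phase.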

Raji [5] = assay: Antiproliferative activity against human Raji cells after 48 hrs by MTT assay; type: functional, cell-based; in short: as §1
Ramos [6] = assay: Induction of apoptosis in human Ramos cells assessed as viable cells at 5 uM after 48 hrs by propidium iodide staining-based flow cytometric analysis (reference value: 96.83%); type: functional; conditions: read-out: Activity
Ramos [7] = assay: Induction of apoptosis in human Ramos cells assessed as early apoptotic cells at 5 uM after 48 hrs by propidium iodide staining-based flow cytometric analysis (reference value: 1.08%); type: functional
Raji [8] = assay: Antiproliferative activity against human Raji cells at 5 uM by MTT assay; type: functional, cell-based; conditions: TDE = time-dependent effect
In short: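 Raji cells, proliferation by MTT; viability followed over treatment time at 5 μM.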

Ramos [9] = assay: Cell cycle arrest in human Ramos cells assessed as accumulation of cells at G0/G1 phase at 5 uM after 48 hrs by propidium iodide staining-based flow cytometric analysis (reference value: 24.65%); type: functional; in short: as §2
Ramos [10] = assay: Cell cycle arrest in human Ramos cells assessed as accumulation of cells at G2/M phase at 5 uM after 48 hrs by propidium iodide staining-based flow cytometric analysis (reference value: 4.26%); type: functional; in short: as §2
HL-60 = assay: Antiproliferative activity against human HL60 cells after 48 hrs by MTT assay; type: functional, cell-based; conditions: HL-60, 48 h; in short: as §1
Ramos [11] = assay: Induction of apoptosis in human Ramos cells assessed as necrotic cells at 5 uM after 48 hrs by propidium iodide staining-based flow cytometric analysis (reference value: 1.11%); type: functional
[12] = biological target: Tyrosine-protein kinase BTK (Homo sapiens) (UniProt Q06187); assay: Inhibition of BTK in human Ramos cells assessed as reduction in PLCgamma-2 phosphorylation at Try1217 residue at 100 to 9000 nM after 24 hrs by Western blot analysis; type: cell-based
Chain of Tyrosine-protein kinase BTK (Homo sapiens) (Q06187 whole entry): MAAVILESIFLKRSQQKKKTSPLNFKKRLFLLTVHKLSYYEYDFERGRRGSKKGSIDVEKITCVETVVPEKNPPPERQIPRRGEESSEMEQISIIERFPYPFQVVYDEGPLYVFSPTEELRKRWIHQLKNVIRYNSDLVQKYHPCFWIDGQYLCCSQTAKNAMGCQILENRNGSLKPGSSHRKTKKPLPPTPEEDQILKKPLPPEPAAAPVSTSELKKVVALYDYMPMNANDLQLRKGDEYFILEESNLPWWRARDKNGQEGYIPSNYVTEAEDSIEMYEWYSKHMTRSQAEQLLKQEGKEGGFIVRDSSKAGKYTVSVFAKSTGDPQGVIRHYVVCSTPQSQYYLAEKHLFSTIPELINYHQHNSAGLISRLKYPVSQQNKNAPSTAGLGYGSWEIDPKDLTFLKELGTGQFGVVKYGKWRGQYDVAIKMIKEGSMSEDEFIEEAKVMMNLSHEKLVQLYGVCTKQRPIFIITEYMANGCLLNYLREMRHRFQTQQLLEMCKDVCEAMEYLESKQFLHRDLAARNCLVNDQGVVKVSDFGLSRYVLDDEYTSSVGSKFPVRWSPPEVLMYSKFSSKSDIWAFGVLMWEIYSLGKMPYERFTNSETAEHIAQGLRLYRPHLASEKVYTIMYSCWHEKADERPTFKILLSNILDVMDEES

[13] = biological target: Tyrosine-protein kinase BTK (Homo sapiens) (UniProt Q06187); assay: Inhibition of BTK phosphorylation at Tyr223 residue in human Ramos cells at 100 to 9000 nM after 24 hrs by Western blot analysis; type: cell-based
Raji [14] = assay: Antiproliferative activity against human Raji cells at 40 uM after 72 hrs by MTT assay relative to control; type: functional
In short: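 Raji cells were exposed to the compound over a range of concentrations and treatment times, with the MTT-based viability read-out taken up to 72 h. The 40 μM, 72 h point is expressed as viability relative to control.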

Structure (SMILES) | Activity (Ramos [1]) [%] | IC50 (Ramos [2]) [µM] | Activity (Ramos [3]) [%] | Activity (Ramos [4]) [%] | IC50 (Raji [5]) [µM] | viability at 5 µM (Ramos [6]) [%] | Activity (Ramos [7]) [%] | Activity (Raji [8]) | Activity (Ramos [9]) [%] | Activity (Ramos [10]) [%] | IC50 (HL-60) [µM] | Activity (Ramos [11]) [%] | inhibition [12] | inhibition [13] | Activity (Raji [14]) [%]
C=CC(=O)N1CCC[C@@H](n2nc(-c3ccc(Oc4ccccc4)cc3)c3c(N)ncnc32)C1 [IBRUTINIB] | 2.71 | 2.31 | 4.33 | 65.18 | 14.5 | 91.8 | 5.12 | Tde | 30.5 | 4.26 | 3.57 | 0.37 |  |  | 
C=CC(=O)Nc1ccc(-c2nc(Cl)cc(Nc3ccc(C(=O)Nc4cccc(C)c4)cc3)n2)cc1 | 12.7 | 5.39 | 13.91 | 59.51 | 6.98 | 61.3 | 25.8 | Tde | 36.27 | 4.21 | 3.66 | 0.23 | Active | Active | 90
C=CC(=O)Nc1ccc(-c2nc(Cl)cc(Nc3ccc(C(=O)Nc4cc(C)ccc4C)cc3)n2)cc1 |  | 16.8 |  |  | 20.9 |  |  |  |  |  | 14.9 |  |  |  | 
C=CC(=O)Nc1ccc(-c2nc(Cl)cc(Nc3ccc(C(=O)N4CCCC4)cc3)n2)cc1 |  | 10.4 |  |  | 19.2 |  |  |  |  |  | 15.8 |  |  |  | 
C=CC(=O)Nc1ccc(-c2nc(Cl)cc(Nc3ccc(C(=O)N4CCOCC4)cc3)n2)cc1 |  | 7.24 |  |  | 14.7 |  |  |  |  |  | 5.94 |  |  |  | 
C=CC(=O)Nc1ccc(-c2nc(Cl)cc(Nc3ccc(C(=O)Nc4cc(C(F)(F)F)cc(C(F)(F)F)c4)cc3)n2)cc1 |  | 6.18 |  |  | 9.36 |  |  |  |  |  | 4.79 |  |  |  | 
C=CC(=O)Nc1ccc(-c2nc(Cl)cc(Nc3ccc(C(=O)N(CC)CC)cc3)n2)cc1 |  | 11.2 |  |  | 12.5 |  |  |  |  |  | 9.34 |  |  |  | 
C=CC(=O)Nc1ccc(-c2nc(Cl)cc(Nc3ccc(C(=O)N(C)C)cc3)n2)cc1 |  | > 50 |  |  | 42.9 |  |  |  |  |  | > 50 |  |  |  | 
